Reference: ChEMBL document CHEMBL2331284, “Synthesis and biological evaluation of 1,3,4-thiadiazole analogues as novel AChE and BuChE inhibitors” (Eur J Med Chem, 2013)
pIC50: −log10 of the molar value. Calls of active or inactive are those of the source. The calls are words filed in the database; no cut-off is given here.

Experiments:
[1] = Selectivity ratio of IC50 for equine serum BChE to IC50 for electric eel AChE
How it was run: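 Modified Ellman assay for both enzymes: electric eel AChE with ATCh, or equine serum BuChE with BTCh; DTNB; 0.1 M potassium phosphate pH 8. Compound preincubated 10 min before substrate, absorbance rise at 412 nm at 1-min intervals, 37 °C. Seven concentrations (10⁻³–10⁻⁹ M) run in triplicate. IC50 from log dose–response; ratio = IC50(BuChE)/IC50(AChE).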

Acetylcholinesterase = Acetylcholinesterase (Electrophorus electricus, UniProt O42275); assay: Inhibition of electric eel AChE using […] as substrate after 10 mins by Ellman method
Cholinesterase = Cholinesterase (Equus caballus, UniProt P81908); assay: Inhibition of equine serum BChE using butyrylthiocholine iodide as substrate after 10 mins by Ellman method
[2] = target: Acetylcholinesterase (Electrophorus electricus) (UniProt O42275); assay: Non-competitive inhibition of electric eel AChE using acetylcholine iodide as substrate at 0.10 to 0.14 uM by Lineweaver-Burk method
[3] = target: Acetylcholinesterase (Electrophorus electricus) (UniProt O42275); details: at 0.12 to 0.17 µM

Chain of Cholinesterase (P81908 whole entry): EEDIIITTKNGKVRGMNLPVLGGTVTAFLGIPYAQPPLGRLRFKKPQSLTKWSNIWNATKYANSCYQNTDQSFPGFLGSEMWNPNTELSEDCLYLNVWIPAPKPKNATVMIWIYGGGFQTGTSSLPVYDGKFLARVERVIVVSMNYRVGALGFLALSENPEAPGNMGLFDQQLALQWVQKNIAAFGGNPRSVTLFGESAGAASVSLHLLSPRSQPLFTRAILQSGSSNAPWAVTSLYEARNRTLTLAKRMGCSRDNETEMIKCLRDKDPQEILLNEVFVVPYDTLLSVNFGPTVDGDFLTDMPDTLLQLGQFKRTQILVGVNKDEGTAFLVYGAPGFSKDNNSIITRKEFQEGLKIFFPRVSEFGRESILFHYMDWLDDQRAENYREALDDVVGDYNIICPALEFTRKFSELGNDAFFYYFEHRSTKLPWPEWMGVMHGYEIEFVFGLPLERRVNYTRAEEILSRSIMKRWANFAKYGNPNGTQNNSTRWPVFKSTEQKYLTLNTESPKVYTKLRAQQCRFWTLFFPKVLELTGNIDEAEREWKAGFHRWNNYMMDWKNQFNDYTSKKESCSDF
Chain of Acetylcholinesterase (O42275 whole entry): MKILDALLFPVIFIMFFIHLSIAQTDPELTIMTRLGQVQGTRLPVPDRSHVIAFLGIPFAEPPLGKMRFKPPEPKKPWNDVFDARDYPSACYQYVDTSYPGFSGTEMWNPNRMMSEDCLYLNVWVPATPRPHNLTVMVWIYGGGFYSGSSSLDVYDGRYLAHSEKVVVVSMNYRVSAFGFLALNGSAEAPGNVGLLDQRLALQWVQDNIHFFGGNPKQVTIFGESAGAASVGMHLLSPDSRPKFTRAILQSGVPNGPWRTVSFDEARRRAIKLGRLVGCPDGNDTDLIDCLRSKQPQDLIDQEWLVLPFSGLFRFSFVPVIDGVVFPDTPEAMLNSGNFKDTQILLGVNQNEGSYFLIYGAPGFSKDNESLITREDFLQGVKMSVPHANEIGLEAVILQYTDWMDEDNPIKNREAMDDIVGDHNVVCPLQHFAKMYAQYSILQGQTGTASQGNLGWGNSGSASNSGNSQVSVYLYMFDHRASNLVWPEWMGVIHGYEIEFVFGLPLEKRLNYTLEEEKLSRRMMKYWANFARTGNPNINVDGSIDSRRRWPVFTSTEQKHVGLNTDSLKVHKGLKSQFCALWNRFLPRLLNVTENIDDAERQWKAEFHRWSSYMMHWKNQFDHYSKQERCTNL
Chain of Acetylcholinesterase (Electrophorus electricus) (O42275 24-633 limits assumed): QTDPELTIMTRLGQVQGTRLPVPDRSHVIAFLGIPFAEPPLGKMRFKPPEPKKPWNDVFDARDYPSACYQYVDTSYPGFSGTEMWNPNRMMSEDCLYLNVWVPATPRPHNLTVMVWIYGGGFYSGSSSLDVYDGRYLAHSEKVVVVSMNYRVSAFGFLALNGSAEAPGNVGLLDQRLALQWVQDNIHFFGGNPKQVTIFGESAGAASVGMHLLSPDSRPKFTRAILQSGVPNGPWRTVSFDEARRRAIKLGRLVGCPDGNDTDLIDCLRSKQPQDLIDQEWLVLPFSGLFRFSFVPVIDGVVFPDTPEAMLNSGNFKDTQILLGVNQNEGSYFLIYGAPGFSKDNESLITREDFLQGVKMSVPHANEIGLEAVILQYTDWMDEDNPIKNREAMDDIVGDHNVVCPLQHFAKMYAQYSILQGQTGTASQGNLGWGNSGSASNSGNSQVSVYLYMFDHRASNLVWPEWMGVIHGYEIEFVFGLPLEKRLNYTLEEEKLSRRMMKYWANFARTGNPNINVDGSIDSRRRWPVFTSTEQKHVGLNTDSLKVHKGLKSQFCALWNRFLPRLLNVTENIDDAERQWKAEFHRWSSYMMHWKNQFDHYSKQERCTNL

| Structure (SMILES) | Ratio IC50 [1] | pIC50 (Acetylcholinesterase) | pIC50 (Cholinesterase) | inhibition [2] | inhibition [3] |
| --- | --- | --- | --- | --- | --- |
| COc1ccc(-c2nnc(-c3ccc(O)cc3O)s2)cc1OC | > 25.9 | 4.71 | < 3.30 | – | – |
| Oc1ccc(-c2nnc(-c3ccc(C(F)(F)F)cc3)s2)c(O)c1 | 294 | 7.05 | 4.58 | Active | – |
| COc1ccccc1-c1nnc(-c2ccc(O)cc2O)s1 | 7.9 | 4.57 | 3.67 | – | – |
| Cc1cccc(-c2nnc(-c3ccc(O)cc3O)s2)c1 | 106 | 6.80 | 4.77 | – | Active |
| Oc1ccc(-c2nnc(-c3ccc(O)c(O)c3)s2)c(O)c1 | 11.4 | 6.72 | 5.67 | – | – |
| COc1cc(-c2nnc(-c3ccc(O)cc3O)s2)ccc1O | 5.9 | 4.72 | 3.95 | – | – |
| CN(C)C(=O)Oc1cccc([N+](C)(C)C)c1 [NEOSTIGMINE BROMIDE] | 1.4 | 7.30 | 7.15 | – | – |
| O=[N+]([O-])c1ccccc1-c1nnc(-c2ccc(O)cc2O)s1 | 27 | 5.67 | 4.24 | – | – |
| Oc1ccc(-c2nnc(-c3ccc(O)cc3O)s2)c(O)c1 | 14.2 | 5.72 | 4.57 | – | – |
| COc1ccc(OC)c(-c2nnc(-c3ccc(O)cc3O)s2)c1 | 40.5 | 5.81 | 4.20 | – | – |
| Nc1cccc(-c2nnc(-c3ccc(O)cc3O)s2)c1 | 48.7 | 5.76 | 4.07 | – | – |
| Oc1ccc(-c2nnc(-c3cc(Cl)cc(Cl)c3)s2)c(O)c1 | > 11.1 | 4.34 | < 3.30 | – | – |
| COc1cc(-c2nnc(-c3ccc(O)cc3O)s2)cc(OC)c1OC | 1150 | 6.77 | 3.71 | – | – |
| Oc1ccc(-c2nnc(-c3ccccc3F)s2)c(O)c1 | > 467 | 5.97 | < 3.30 | – | – |
| COc1ccc(-c2nnc(-c3ccc(O)cc3O)s2)cc1 | 44.2 | 5.66 | 4.02 | – | – |
| Oc1ccc(-c2nnc(-c3ccccc3Br)s2)c(O)c1 | 4.8 | 7.22 | 6.54 | – | – |
| Oc1ccc(-c2nnc(-c3ccc(Cl)cc3Cl)s2)c(O)c1 | > 3.9 | 3.89 | < 3.30 | – | – |
| COc1cccc(-c2nnc(-c3ccc(O)cc3O)s2)c1 | 25.5 | 5.73 | 4.56 | – | – |
| Cc1cc(-c2nnc(-c3ccc(O)cc3O)s2)ccc1[N+](=O)[O-] | 7.1 | 4.68 | 3.83 | – | – |
| Oc1ccc(-c2nnc(-c3cc(Cl)ccc3Cl)s2)c(O)c1 | 0.17 | 3.95 | 4.72 | – | – |
| Oc1ccc(-c2nnc(-c3ccccc3Cl)s2)c(O)c1 | 127 | 5.81 | 3.71 | – | – |
| O=[N+]([O-])c1cccc(-c2nnc(-c3ccc(O)cc3O)s2)c1 | 47.9 | 6.17 | 4.49 | – | – |
